Assay outcomes deposited in PubChem BioAssay by Johns Hopkins Ion Channel Center.
Only some compounds are listed: those with a hit (about 2.3% of all), similar ones and a draw of the others.
TRPC4 act = activators of mouse TRPC4 channel; Q9QUQ5; 310,000 tested, 0.49% active; AID 2237; B-score at 10 µM; HEK293 TRPC4beta/mu-opioid, Fluo4 calcium fluorescence; hits give high values;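 active = B-score above 5 SD of library B-scores, and initial fluorescence ratio not above library mean plus 5 SD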;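 also: positive B-score marks a calcium rise read as TRPC4 activation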
Target sequence (Q9QUQ5 whole entry, looked up): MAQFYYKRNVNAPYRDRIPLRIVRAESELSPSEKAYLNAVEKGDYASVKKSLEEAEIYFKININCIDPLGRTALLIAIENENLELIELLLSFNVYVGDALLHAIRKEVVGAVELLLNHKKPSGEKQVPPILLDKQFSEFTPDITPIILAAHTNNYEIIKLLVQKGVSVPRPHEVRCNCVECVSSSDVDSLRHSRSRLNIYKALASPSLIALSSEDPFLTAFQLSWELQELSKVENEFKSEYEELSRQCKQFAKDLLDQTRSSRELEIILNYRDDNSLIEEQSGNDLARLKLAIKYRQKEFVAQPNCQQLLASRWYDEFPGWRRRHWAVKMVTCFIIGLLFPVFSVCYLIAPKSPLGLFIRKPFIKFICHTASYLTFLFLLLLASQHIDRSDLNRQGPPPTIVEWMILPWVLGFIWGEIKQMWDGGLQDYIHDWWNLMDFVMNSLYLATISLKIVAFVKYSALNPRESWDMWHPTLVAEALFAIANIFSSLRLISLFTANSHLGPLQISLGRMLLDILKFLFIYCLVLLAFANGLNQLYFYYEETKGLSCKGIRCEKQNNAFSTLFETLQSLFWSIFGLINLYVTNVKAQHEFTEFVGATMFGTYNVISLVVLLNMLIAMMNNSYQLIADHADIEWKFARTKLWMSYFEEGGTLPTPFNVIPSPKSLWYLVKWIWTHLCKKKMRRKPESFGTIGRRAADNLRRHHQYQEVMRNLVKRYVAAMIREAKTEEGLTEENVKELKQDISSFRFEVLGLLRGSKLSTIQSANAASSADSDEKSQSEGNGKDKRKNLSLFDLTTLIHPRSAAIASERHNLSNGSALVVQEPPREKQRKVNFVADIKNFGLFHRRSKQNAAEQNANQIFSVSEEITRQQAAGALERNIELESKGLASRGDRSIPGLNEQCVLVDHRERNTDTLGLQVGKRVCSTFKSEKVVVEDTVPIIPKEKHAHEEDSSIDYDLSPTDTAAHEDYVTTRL
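Technique: kinetic Fluo4 calcium fluorescence; Test system: TRPC4beta and mu-opioid receptor HEK293 stable cells; Measure: B-scored integrated calcium fluorescence ratio; Benchmarks: low control buffer alone, high control maximal DAMGO; Schedule: 45 min room-temperature Fluo4 loading, 110 s read.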
TRPC4 block = TRPC4 (mouse) channel inhibition. 300,000 tested, 0.39% active. AID 2247. B-score at 10 µM. Q9QUQ5. HEK293 TRPC4beta/mu-opioid, DAMGO-evoked Fluo4 calcium flux; hits give low values;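 active = B-score over 3 SD under the library average, no early fluorescence shift, positive overall ratio signal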
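Assay system: Stable TRPC4beta/mu-opioid receptor HEK293 cells | Reagent: DAMGO in two steps, submaximal then maximal | Compound dosing: Single concentration per test compound | Signal: Fluo4 Ca2+ flux fluorescence | Evaluation: Per-well B score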
TRPC6 activator = activates the mouse TRPC6 cation channel | HEK293-TRPC6 membrane potential dye fluorescence; hits give high values | B-score at 10 µM | 310,000 tested, 0.13% active | AID 2550;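 active = B-score of the integrated fluorescence ratio above library mean plus 3 SD, and starting fluorescence ratio within library mean plus 5 SD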;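 also: higher score means more depolarization so channel activation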
TRPC4 potent = allosteric potentiators of mouse TRPC4 channel; HEK293 TRPC4beta/mu-opioid, DAMGO EC20, Fluo-4 Ca2+ flux; hits give high values; 310,000 tested, 0.42% active; B-score at 10 µM;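 active = B-score of calcium response area above 5 SD of library B-scores, with initial fluorescence ratio within 5 SD of library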;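 also: B-score of integrated fluorescence ratio over time as area under calcium response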
TRPC6 inhibitor = blocks the mouse TRPC6 cation channel; Q61143; HEK293-TRPC6, membrane potential dye, ACh-evoked depolarization; hits give low values; B-score at 10 µM; 310,000 tested, 1.1% active;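 active = B-score under library mean minus 3 SD, initial fluorescence not abnormally high, positive integrated signal ratio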;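 also: B-score derived from integrated fluorescence ratio over the kinetic read; more negative B-score means stronger inhibition of depolarization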
* marks the source's active call; other numbers are inactive results; i = inactive.

SMILES | TRPC4 act | TRPC4 block | TRPC6 activator | TRPC4 potent | TRPC6 inhibitor
COc1cc(C(=O)Nc2ccc(C#N)cc2)c([N+](=O)[O-])cc1OC | i | i | i | i | i
O=C(c1cccc(C(F)(F)F)c1)C1CCCN(Cc2ccc(OCCO)cc2)C1 (stereo not given) | i | i | i | i | i
Cc1ccc(-c2c[n+](Cc3ccc(Cl)c(Cl)c3)c3n2CCC3)cc1 | i | -8* | i | i | i
Cc1ccc2ncnc(NCCCN3CCOCC3)c2c1 | i | i | i | i | i
Cn1ncc(C#N)c1/N=C/N(Cc1ccccc1)Cc1ccccc1 | i | i | i | 16* | i
Cc1ccccc1NC(=S)NCc1ccccc1 | i | i | i | i | i
O=C(N/N=C/c1ccccc1F)c1ccccc1OCc1ccccc1 | i | i | i | i | i
NC(=S)N/N=C/c1ccc(Br)o1 | i | i | i | 10* | i
Cc1c(CCOC(=O)CC23CC4CC(CC(C4)C2)C3)sc[n+]1CC(=O)c1ccccc1 | i | -5* | i | i | i
Cc1ccc2oc(C(=O)N3CCC(O)(c4ccccc4)CC3)c(C)c2c1 | i | i | i | 15* | i
COc1ccc2oc(=O)c(/C(N)=N/NC(=O)c3ccncc3)cc2c1 | i | i | i | i | i
CN(C)C(CNC(=S)Nc1ccc(Cl)cc1)c1cccnc1 (stereo not given) | 86* | i | i | i | i
c1csc(-c2nc(NCC3CCCO3)c3ccccc3n2)c1 (stereo not given) | i | -8* | i | i | i
Cc1ccc(NC(=O)C(=O)NCCN2CCN(C(=S)Nc3ccccc3)CC2)cc1 | i | i | i | i | i
Cc1ccc(-n2cc(CNC(C)Cn3cncn3)c(-c3ccc(F)cc3)n2)cc1 (stereo not given) | 64* | i | i | i | i
NNc1nc(-c2ccccc2Cl)nc2sc3c(c12)CCCC3 | i | i | i | 12* | i
CN(C)S(=O)(=O)c1cccc(NC(=S)NCCc2ccccn2)c1 | i | i | i | i | i
Cc1ccc(NC(=O)C2CC(=O)N(Cc3ccco3)C2)cc1 (stereo not given) | i | i | i | i | i
S=C(NCC1CC1)N/N=C/c1ccccc1Cl | i | i | i | i | i
CCCCn1c(N)c(N(CCC(C)C)C(=O)c2ccc([N+](=O)[O-])s2)c(=O)[nH]c1=O | i | i | i | i | i
Cc1cc(-c2nn(-c3ccccc3F)cc2CNCCc2cnc[nH]2)c(C)s1 | 125* | i | i | i | i
CCn1c2ccccc2c2cc(CNCc3ccc(OC)cc3OC)ccc21 | 66* | i | i | i | i
CC(C)CCNC(=O)CCC(=O)NNc1nc2ccccc2c2nc(-c3ccccc3)nn12 | i | i | i | 23* | i
Cc1ccc(-n2nc(C)c3onc(C)c3c2=O)cc1 | i | i | i | i | i
CCOc1cc(/C=N/NC(=O)CN2CCCCC2)ccc1OCc1cccc(Cl)c1 | i | i | i | 11* | i
SMILES | TRPC4 act | TRPC4 block | TRPC6 activator | TRPC4 potent | TRPC6 inhibitor
Cc1cc(=O)n2nc(N3CCC(C(=O)NCc4cccc(Cl)c4)CC3)sc2n1 | i | i | i | i | i
C/C(=N\NC(=O)CSc1nc(C)[nH]c1[N+](=O)[O-])c1ccc(F)cc1 | i | i | i | i | i
Cc1ccccc1NC(=S)NCC(c1cccnc1)N(C)C (stereo not given) | 136* | i | i | i | i
CCOc1ccc(CCNC(=O)c2ccc(C)c(NC3=NC4CS(=O)(=O)CC4S3)c2)cc1 (stereo not given) | i | i | i | i | i
CCOc1ccc(NC(=O)c2c[nH]n3c(=O)cc(C4CCN(C(=O)OC(C)(C)C)CC4)nc23)cc1 | i | -7* | i | i | i
CC(=O)Nc1ccccc1OCC(=O)c1cc(C)n(Cc2cccs2)c1C | 72* | i | i | i | i
O=[N+]([O-])c1cccc(-c2noc(-c3ccco3)n2)c1 | i | i | i | i | i
COc1cccc(C(=O)NCCCN2CCN(CCCNC(=O)c3cccc(OC)c3)CC2)c1 | i | i | i | 12* | i
Cc1ccccc1-n1c(SCc2cccc(F)c2)nc2[nH]ncc2c1=O | i | i | i | 13* | i
CC(C)c1nnc(NC(=O)CCC(=O)N2CCN(Cc3ccccc3)CC2)s1 | i | i | i | 12* | i
CCCCN1C(=O)/C(=C2\SC(N3CCCCC3)=NC2=O)c2ccccc21 | i | i | i | i | i
O=C(CNc1ccc(Br)cc1)c1ccc(O)cc1 | i | -8* | i | i | i
CCc1cc(C(=O)COc2ccccc2F)c(O)cc1O | i | i | i | i | i
CC(=O)NC(=S)NNC(=O)CCc1ccccc1 | i | i | i | i | i
CN(C)c1ccc(-c2nc3ccccc3n2C)cc1 | 46* | i | i | i | i
CCn1c(NCc2ccccn2)nc2ccccc21 | 71* | i | i | i | i
Cc1ccc(NC(=O)NCC(c2ccccc2)N(C)C)cc1 (stereo not given) | 46* | i | i | i | i
Nc1sc(-c2ccccc2)n[n+]1Cc1cccc2cccnc12 | 58* | i | i | i | i
CCOc1cc(CNCCO)cc(Br)c1OCc1ccccc1Cl | i | i | i | i | i
CC(=O)Nc1sc(N/N=C/c2ccc(C)cc2)nc1-c1ccc(C)cc1 | i | i | i | i | i
CCN(CC)CCOC(=O)c1cccc(Cl)c1 | i | i | i | i | i
Clc1ccc(SCc2cn3ccccc3n2)cc1 | i | i | i | i | i
CCOCc1nnc(NC(=O)C2CC(=O)N(C3CCCC3)C2)s1 (stereo not given) | i | i | i | i | i
C=C(C)COc1ccc(-c2nc(N)ncc2-c2ccc(Cl)cc2)c(O)c1 | i | i | i | i | i
S=c1[nH]nc(-c2cc3c(s2)-c2ccccc2CC3)o1 | i | -6* | i | i | i
CCOc1ccc(NC(=S)C(C#N)=C2N(C)c3ccccc3N2C)cc1 | i | i | i | i | i
